Hits are enriched below; roughly 1.6% of the tested compounds scored in any of these assays.
TDP2 absorb: TDP2 (human) inhibition, absorbance primary screen. recombinant TDP2, T5PNP hydrolysis, p-nitrophenol absorbance 415 nm. AID 720702. inhibition, % at 12.8 µM. 370,000 compounds, 0.34% hits. O95551;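 active means inhibition above the mean of all tested compounds plus 3 SD, set per campaign, cut at about 25% in these data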;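 further: 0% = DMSO with enzyme and 100% = buffer with substrate but no TDP2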
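Read-out basis: percent inhibition. System: recombinant human TDP2. Buffer or medium: Mg2+-containing Tris-HCl buffer, pH 7.5. Repeats: single replicate. Timing: reaction 2 h, 37 °C. Benchmarks: high control without enzyme, low control DMSO plus TDP2. Probe or stimulus: 5 mM T5PNP. Doses: 12.8 µM only. Measured by: epi absorbance of p-nitrophenol freed from T5PNP by hydrolysis.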
PAD4 inh: blocks human protein arginine deiminase 4; 330,000 compounds, 0.41% hits; Q9UM07; inhibition, % at 6.36 µM; AID 485272; recombinant PAD4, RCA probe fluorescence polarization;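 active means percent inhibition above a cutoff equal to the mean of all tested compounds plus 3 SD, cut at about 15% in these data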;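 further: 0% = PAD4 with RCA probe and DMSO and 100% = probe without PAD4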
SUMO HTRF inh: blocks human SUMOylation mediated by UBC9 | P63279 | HTRF SUMOylation assay, SAE1/SAE2 + UBC9, in vitro | inhibition, % at 35 µM | 290,000 compounds, 0.36% hits | AID 2006; in the data active means inhibition above about 50%, passing the limit was not always enough
Target sequence (P63279 whole entry, looked up): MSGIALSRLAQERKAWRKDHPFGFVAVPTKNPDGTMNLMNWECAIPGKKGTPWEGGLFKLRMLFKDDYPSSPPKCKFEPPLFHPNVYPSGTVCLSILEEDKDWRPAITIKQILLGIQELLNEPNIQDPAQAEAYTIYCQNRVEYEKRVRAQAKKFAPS
GSTO1 counter: GSTO1 inhibition, counter-screen for RBBP9 inhibitors; inhibition, % at 5.96 µM; P78417; 300,000 compounds, 1.1% hits; recombinant GSTO1, activity-based probe fluorescence polarization;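 active means inhibition above the campaign mean inhibition plus 3 SD, cut at about 35% in these data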;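 further: 0% = GSTO1-1 with DMSO and 100% = wells lacking GSTO1-1 enzyme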
Apaf1 inhib: human Apaf-1 inhibition | reconstituted apoptosome caspase-3 activity, DEVD-Rh110 fluorescence | O14727 | 330,000 compounds, 0.71% hits | AID 489030 | inhibition, % at 20 µM; active means inhibition of at least 40% at 20 µM;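 further: plate controls were DMSO wells for no effect and DEVD-CHO caspase inhibitor wells for full effect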
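Material: cell-free apoptosome with Apaf-1, procaspase-3 and caspase-9; Buffer or medium: Hepes pH 7.5 with detergent and BSA; Reagent: cytochrome c trigger plus (Z-DEVD)2-Rh110 caspase-3 substrate; Times: compound with Apaf-1, dATP, procaspase-3 30 min, then 50 min reaction, room temperature; Technique: Rh110 fluorescence intensity.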
JMJD2C inh: inhibitors of human GASC-1 (JMJD2C) demethylase. Q9H3R0. GST-JMJD2C(1-420) H3K9me3 demethylation, DELFIA europium. inhibition, % at 2.35 µM. 330,000 compounds, 0.069% hits. AID 2099;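 active means more than half of a compound's replicate wells show inhibition beyond 50%, single wells judged on their own value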;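 further: signal counts dimethyl H3K9 product captured on neutravidin plate; 0% = median of DMSO wells and 100% = 0.3 times that DMSO median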
Target sequence (Q9H3R0 1-420 limits assumed): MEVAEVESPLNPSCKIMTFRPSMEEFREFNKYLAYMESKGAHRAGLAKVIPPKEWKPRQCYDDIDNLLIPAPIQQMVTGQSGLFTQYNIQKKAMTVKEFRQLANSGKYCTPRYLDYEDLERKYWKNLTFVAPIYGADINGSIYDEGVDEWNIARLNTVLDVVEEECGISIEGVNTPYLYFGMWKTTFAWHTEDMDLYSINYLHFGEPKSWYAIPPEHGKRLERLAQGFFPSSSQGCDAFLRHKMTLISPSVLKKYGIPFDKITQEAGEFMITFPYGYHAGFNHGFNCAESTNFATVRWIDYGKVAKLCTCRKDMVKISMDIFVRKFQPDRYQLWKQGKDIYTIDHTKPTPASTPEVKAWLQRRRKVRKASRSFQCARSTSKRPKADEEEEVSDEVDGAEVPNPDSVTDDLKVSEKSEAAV
TDP2 inh conf: human TDP2 inhibition, confirmation. AID 743263. 1,100 compounds, 22% hits. shares compounds with TDP2 absorb. inhibition, % at 12.8 µM. recombinant human TDP2, absorbance read-out; in the data active means inhibition above about 25%;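 further: 0% = vehicle with enzyme and 100% = no enzyme buffer only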
Starred values were filed as active, the others as inactive; . = no result shown; ! = repeats disagree.

SMILES	TDP2 absorb	PAD4 inh	SUMO HTRF inh	GSTO1 counter	Apaf1 inhib	JMJD2C inh	TDP2 inh conf
O=C(CCN1C(=O)/C(=C/c2ccco2)SC1=S)Nc1ccc(O)cc1C(=O)O	27*	.	49	.	5	-14	-4
COC(=O)[C@H]1C[C@@]2(c3ccccc3)c3ccccc3N[C@H]2N1	5	.	.	.	.	.	.
O=C(NNC(=O)C1CCN(S(=O)(=O)c2c(Cl)cccc2Cl)CC1)c1ccccc1O	-2	5	.	-5	4	15	.
O=C(NCc1ccc2c(c1)OCO2)C(=O)NCC1OCCN1S(=O)(=O)c1ccc(Cl)cc1 (stereo not drawn)	37*	0	-1	-1	11	2	1
CC1(OC(=O)c2ccc(Cl)nc2)C(=O)C=C2C=C(c3ccsc3)OC=C2C1=O (stereo not drawn)	.	-5	.	24	22	6	.
CC1(C)c2cc(O)ccc2OC1N1CCOCC1 (stereo not drawn)	25*	-4	12	4	-2	5	12
CCCC1CCC2(CC1)CCC2OC(=S)Nc1ccc(I)cc1 (stereo not drawn)	6	.	.	.	.	.	.
COc1ccc(C(C(=O)N(C)C2CCCC2)N(Cc2ccc(F)cc2)C(=O)c2csc3ccc(Cl)cc23)cc1OC (stereo not drawn)	6	.	.	.	.	.	.
Cc1ccc(NC(=O)c2ccc(CS(=O)(=O)Cc3ccccc3C)o2)c(C)c1	6	.	.	.	.	.	.
COc1ccc(CNCC#Cc2ccccc2)c(OC)c1	1	.	.	.	.	.	.
CC(=O)Nc1ccc(/C=N/NC(=O)c2cc(-c3ccco3)nc3ccccc23)cc1	-10	-3	31	-93	-9	-4	.
CC(C)NC(=O)C(=O)Nc1cc2c3c(c1)C(C)C(=O)N3CCC2 (stereo not drawn)	34*	1	10	9	4	9	-4
CC(=O)N/N=C/c1c(C)[nH]n(-c2ccccc2)c1=O	28*	-13	-6	25	1	-7	-3
COc1c2c(cc3c1C(CC(O)Cc1ccccc1)N(C)CC3)OCO2 (stereo not drawn)	25*	-1	10	-1	4	27	-2
COc1ccc(C(=O)NNC(=O)CSc2nc3c(c(=O)n(C)c(=O)n3C)n2C)cc1	25*	-7	17	17	-2	-12	7
CCCCCCCCCCCCCCCC(O)C[N+](C)(C)CCO (stereo not drawn)	-3	.	.	.	.	.	.
CC1(C)CC2(CC(c3ccc(F)cc3)c3ccc(O)cc3O2)NC(=S)N1 (stereo not drawn)	-6	-1	24	3	-2	3	.
O[C@@H]1[C@@H](O)[C@H](n2c3ccc(Cl)cc3c3ccc4c5cc(Cl)ccc5[nH]c4c32)OC[C@H]1O	-4	.	.	.	.	.	.
COc1ccccc1COC(=O)c1cccc(S(=O)(=O)N(C)Cc2ccccc2)c1	-7	.	.	.	.	.	.
O=C(c1ccco1)[C@@H]1[C@@H]2C(=O)N(c3ccc(F)cc3)C(=O)[C@@H]2C2c3ccccc3C=CN21 (stereo partly drawn)	29*	-13	34	31	83*	-17	17
C=CCN1C(=O)[C@@H](CC(=O)N2CCCCC2)[C@]2(C(=O)OC)CCCCC=C12	-8	.	.	.	.	.	.
C[C@@H]1O[C@@H](O[C@H]2[C@H](O)[C@@H](O)[C@H](Oc3c(-c4ccc(O)cc4)oc4cc(O)cc(O)c4c3=O)O[C@@H]2CO)[C@H](O)[C@H](O)[C@H]1O	-2	-1	.	.	-8	9	.
CCOC(=O)C1=C(C)OC(N)=C(C#N)C1c1cc(OC)c2c(c1)OCO2 (stereo not drawn)	4	6	-36	10	-12	-2	.
CCCC(=O)OC12CCCN(C1)/C(=C/c1ccccc1)C2 (stereo not drawn)	-1	.	.	.	.	.	.
CSc1ccc(/C=N\Nc2nncn2N)cc1	64*	42*	0	14	-1	7	6
SMILES	TDP2 absorb	PAD4 inh	SUMO HTRF inh	GSTO1 counter	Apaf1 inhib	JMJD2C inh	TDP2 inh conf
COc1cc2c(c(OC)c1O)C(=O)CO2	25*	2	20	17	-7	-6	-4
CC(C)COc1ccc(C(=O)NC(CC(C)C)C(=O)O)cc1 (stereo not drawn)	-8	-2	19	8	0	8	.
Cc1nn(CCC#N)c(N)c1C1(O)C(=O)Nc2c(Cl)cc(Cl)cc21 (stereo not drawn)	26*	-2	1	31	0	-13	4
Cc1ccc(-n2cc(CNCCc3cscn3)c(-c3ccc(F)cc3)n2)cc1	-17	-4	-4	-6	19	22	.
Cc1ccccc1/C=N/Nc1nc2ccccc2[nH]1	-1	1	-11	-2	13	-39	.
COP(=O)(CC(=O)OC(C)(C)C)C(CC(C)C)NC(=O)OCc1ccccc1 (stereo not drawn)	-1	.	.	.	.	.	.
Cc1ccc(N(CC(=O)NC2CCCCC2)S(=O)(=O)c2c(C)noc2C)cc1	29*	4	0	4	12	-1	-3
COc1ccc(CNC(=O)CCCNC(=O)c2ccc(Cl)cc2)cc1OC	33*	3	3	-1	1	-3	0
Cn1c(=O)c2c(-c3ccccc3)n(-c3ccc(N)cc3)cc2n(C)c1=O	58*	.	.	.	.	.	27*
COc1cc(NCCCC(C)N)c2ncccc2c1 (stereo not drawn)	64*	.	.	.	.	36	27*
COC(=O)C[C@@H]1CC[C@H](NC(=O)Cc2ccccn2)[C@@H](CO)O1	28*	.	.	.	.	.	-1
COc1ccc([C@H]2OC(=O)C[C@H]2C(=O)N2CCN(C(=O)C3CCCO3)CC2)cc1OC (stereo partly drawn)	2	.	.	.	.	.	.
COCC(C)n1c(C)cc(C(=O)COC(=O)CCc2nc3ccccc3c(=O)[nH]2)c1C (stereo not drawn)	31*	-2	-7	-13	-3	7	11
Cc1ccc(P(=O)(CO)c2ccc(C)cc2)cc1	-7	-2	-13	2	-3	15	.
CC(=O)N1CCN(c2ccc(NCc3ccc(C)cc3)cc2)CC1	9	3	2	5	0	-10	.
CC(N)=Nc1ccc([N+](=O)[O-])cc1	-7	-2	12	2	-4	-1	.
CCOc1ccc2nc(/N=C/c3c(C)[nH]n(-c4ccccc4)c3=O)sc2c1	35*	-6	10	8	15	-1	10
COc1cccc(OC[C@@H](O)CN2CCC(C(O)(c3ccccc3)c3ccccc3)CC2)c1	4	.	.	.	.	.	.
CCOCCCNC(=O)Cn1cc2c(n1)-c1c(oc(C(=O)N3CCCC3)c1C)CC2	38*	.	.	.	.	.	-7
O=C(O)c1cc(O)c2c(c1)[C@H]([C@H]1c3cc(C(=O)O)cc(O)c3C(=O)c3c(O[C@@H]4O[C@H](CO)[C@@H](O)[C@H](O)[C@H]4O)cccc31)c1cccc(OC3O[C@H](CO)[C@@H](O)[C@H](O)[C@H]3O)c1C2=O (stereo partly drawn)	46*	-51	.	72*	89*	-28	51*
O=C(NCCCN1CCN(c2ccc(F)cc2)CC1)NCc1ccccc1	-14	.	.	.	.	.	.
Cc1ccc(C)c(CN2CCSCC2)c1	26*	-9	-3	-1	-8	-2	4
CCN(CC)c1ccc2cc(-c3nc(-c4cc5ccccc5oc4=O)cs3)c(=O)oc2c1	32*	.	.	.	.	.	5
Cc1ccc(Nc2nc(N)nc(CN3CCCCCC3)n2)c(C)c1	38*	-1	11	8	8	-12	-3

Compound activity (PubChem)
